The source of these data is ChEMBL document CHEMBL5696442, “Discovery of type II inhibitors of TGFβ-activated kinase 1 (TAK1) and mitogen-activated protein kinase kinase kinase kinase 2 (MAP4K2)” (J Med Chem, 2015).

A value given as a limit tells only on which side of the number the result lay.

In assay [1] the target is RAF proto-oncogene serine/threonine-protein kinase (Homo sapiens, UniProt P04049). In words: Inhibition of RAF1 Lys2 labeling site in human A-375 cells at 0.5 uM by KiNativ Profiling analysis relative to control. It counts as cell-based.
A further assay concerns the target Ephrin type-A receptor 2 (Homo sapiens, UniProt P29317). Put plainly: Inhibition of EphA2 (unknown origin) ACT labeling site by KiNativ Profiling analysis.
The target in assay [2] is Dual specificity mitogen-activated protein kinase kinase 2 (Homo sapiens) (UniProt P36507). In words: Inhibition of MAP2K2 Lys1 labeling site in human A-375 cells at 0.5 uM by KiNativ Profiling analysis relative to control. Format: cell-based.
In assay [3] the target is Calcium/calmodulin-dependent protein kinase type 1 (Homo sapiens) (UniProt Q14012). In words: Inhibition of CAMK1 alpha Lys1 labeling site in human A-375 cells at 5 uM by KiNativ Profiling analysis relative to control. It counts as cell-based. The procedure, abridged:
(§1)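 Intact A375 melanoma cells were treated with compound at 5 or 0.5 μM, then lysed. Lysate kinases were labeled with a lysine-reactive ATP or ADP-biotin probe (KiNativ). Inhibition is read as protection of each kinase labeling site from probe labeling.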

Assay [4] concerns the target Calcium/calmodulin-dependent protein kinase type II subunit gamma (Homo sapiens) (UniProt Q13555). Put plainly: Inhibition of CaMK2g Lys1 labeling site harbouring TSTQEYAAKIINTK in human A-375 cells at 0.5 uM by KiNativ Profiling analysis relative to control. It counts as cell-based. In short, it runs like this: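 Live A375 melanoma cells were treated with compound at 5 or 0.5 μM. The cells were then lysed, and the lysates were labeled with a lysine-reactive ATP or ADP-biotin acyl probe (KiNativ). Inhibition is the compound's protection of each kinase labeling-site peptide from probe labeling, relative to untreated control.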

Assay [5] addresses T1, Tyrosine-protein kinase Fer (Homo sapiens, UniProt P16591). In words: Inhibition of FER ACT labeling site in human A-375 cells at 5 uM by KiNativ Profiling analysis relative to control. Format: cell-based.
The target of assay [6] is Serine/threonine-protein kinase WNK1 (Homo sapiens) (UniProt Q9H4A3). Put plainly: Inhibition of Wnk1 ATP Loop labeling site in human A-375 cells at 5 uM by KiNativ Profiling analysis relative to control. Format: cell-based.
Sequence of Serine/threonine-protein kinase WNK1 (Homo sapiens) (Q9H4A3 whole entry, looked up): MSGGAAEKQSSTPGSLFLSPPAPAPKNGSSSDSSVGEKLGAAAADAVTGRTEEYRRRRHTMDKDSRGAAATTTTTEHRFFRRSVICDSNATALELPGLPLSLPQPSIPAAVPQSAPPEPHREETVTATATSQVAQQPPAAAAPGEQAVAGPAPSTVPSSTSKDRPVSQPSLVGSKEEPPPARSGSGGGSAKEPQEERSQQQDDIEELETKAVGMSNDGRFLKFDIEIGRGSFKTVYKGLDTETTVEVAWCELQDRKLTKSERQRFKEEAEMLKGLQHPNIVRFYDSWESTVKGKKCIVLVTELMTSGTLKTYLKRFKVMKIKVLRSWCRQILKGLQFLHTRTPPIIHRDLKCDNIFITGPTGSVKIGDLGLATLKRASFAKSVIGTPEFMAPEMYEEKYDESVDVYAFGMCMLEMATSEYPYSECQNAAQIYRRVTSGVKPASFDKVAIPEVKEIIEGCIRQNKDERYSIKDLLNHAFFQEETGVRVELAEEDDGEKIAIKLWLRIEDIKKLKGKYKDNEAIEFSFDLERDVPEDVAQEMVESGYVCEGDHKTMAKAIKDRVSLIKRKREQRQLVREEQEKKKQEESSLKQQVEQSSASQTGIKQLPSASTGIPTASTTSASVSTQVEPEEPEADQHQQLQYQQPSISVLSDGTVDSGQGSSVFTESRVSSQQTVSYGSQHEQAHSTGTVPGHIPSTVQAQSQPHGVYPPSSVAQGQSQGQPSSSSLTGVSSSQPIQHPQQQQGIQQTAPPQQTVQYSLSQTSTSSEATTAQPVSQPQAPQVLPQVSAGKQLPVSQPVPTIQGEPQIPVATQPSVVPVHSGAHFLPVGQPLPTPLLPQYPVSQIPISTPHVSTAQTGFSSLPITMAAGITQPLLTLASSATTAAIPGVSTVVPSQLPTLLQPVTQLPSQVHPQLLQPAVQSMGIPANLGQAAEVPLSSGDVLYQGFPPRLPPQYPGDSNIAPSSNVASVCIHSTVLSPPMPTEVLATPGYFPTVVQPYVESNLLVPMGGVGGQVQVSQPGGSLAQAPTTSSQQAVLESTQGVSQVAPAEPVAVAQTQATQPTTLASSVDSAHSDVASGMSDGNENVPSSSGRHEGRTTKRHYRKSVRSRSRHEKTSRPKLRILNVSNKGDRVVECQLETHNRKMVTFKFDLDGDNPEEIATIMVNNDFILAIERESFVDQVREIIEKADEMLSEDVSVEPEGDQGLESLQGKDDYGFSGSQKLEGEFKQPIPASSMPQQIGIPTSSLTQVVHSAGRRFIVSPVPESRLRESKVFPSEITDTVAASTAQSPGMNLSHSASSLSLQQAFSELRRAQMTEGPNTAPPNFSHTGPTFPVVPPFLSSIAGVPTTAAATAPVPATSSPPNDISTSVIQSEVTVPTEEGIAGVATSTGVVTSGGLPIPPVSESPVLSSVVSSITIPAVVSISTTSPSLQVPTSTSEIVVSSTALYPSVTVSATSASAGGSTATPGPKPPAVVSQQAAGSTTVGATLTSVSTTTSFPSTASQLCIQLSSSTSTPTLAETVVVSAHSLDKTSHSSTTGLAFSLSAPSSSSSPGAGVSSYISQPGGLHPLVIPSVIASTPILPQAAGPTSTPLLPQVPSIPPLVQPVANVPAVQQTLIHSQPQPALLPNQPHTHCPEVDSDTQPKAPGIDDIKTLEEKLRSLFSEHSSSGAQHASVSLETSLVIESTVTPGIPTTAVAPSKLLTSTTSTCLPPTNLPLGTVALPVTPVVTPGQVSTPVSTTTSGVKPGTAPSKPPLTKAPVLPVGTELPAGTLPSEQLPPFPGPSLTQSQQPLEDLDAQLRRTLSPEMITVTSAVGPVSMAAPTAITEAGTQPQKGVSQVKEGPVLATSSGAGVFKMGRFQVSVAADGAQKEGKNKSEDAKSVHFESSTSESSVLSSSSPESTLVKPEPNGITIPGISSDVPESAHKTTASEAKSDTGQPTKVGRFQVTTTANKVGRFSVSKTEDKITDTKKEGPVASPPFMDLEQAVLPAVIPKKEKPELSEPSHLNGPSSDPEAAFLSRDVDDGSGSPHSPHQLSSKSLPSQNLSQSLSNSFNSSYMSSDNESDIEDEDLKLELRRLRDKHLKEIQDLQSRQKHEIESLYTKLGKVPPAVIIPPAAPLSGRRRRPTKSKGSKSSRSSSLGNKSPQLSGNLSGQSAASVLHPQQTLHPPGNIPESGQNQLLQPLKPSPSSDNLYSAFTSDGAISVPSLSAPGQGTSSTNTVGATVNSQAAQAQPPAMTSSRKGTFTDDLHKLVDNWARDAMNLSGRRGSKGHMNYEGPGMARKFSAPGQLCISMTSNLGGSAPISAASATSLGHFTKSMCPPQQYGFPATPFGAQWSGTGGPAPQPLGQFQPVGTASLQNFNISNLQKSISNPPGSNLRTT
Assay [7] deals with Tyrosine-protein kinase ABL2 (Homo sapiens, UniProt P42684). In words: Inhibition of ARG ACT labeling site in human A-375 cells at 5 uM by KiNativ Profiling analysis relative to control. It counts as cell-based. In short, it runs like this: as §1
The target in assay [8] is Mitogen-activated protein kinase 8 (Homo sapiens, UniProt P45983). In words: Inhibition of JNK1 (unknown origin) Lys2 labeling site by KiNativ Profiling analysis.
For assay [9], the target named is T1, Tyrosine-protein kinase Fer. Put plainly: Inhibition of FER Lys1 labeling site in human A-375 cells at 5 uM by KiNativ Profiling analysis relative to control. It counts as cell-based.
For assay [10], the target named is RAC-alpha serine/threonine-protein kinase (Homo sapiens) (UniProt P31749). In words: Inhibition of AKT1 ATP Loop labeling site in human A-375 cells at 0.5 uM by KiNativ Profiling analysis relative to control. It counts as cell-based. The procedure, abridged:
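Live A375 melanoma cells were treated with compound at 5 or 0.5 μM, then lysed. The lysates were labeled with a lysine-reactive ATP or ADP-biotin probe. Kinase protection from probe labeling was measured by KiNativ.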

In assay [11] the target is T2, Mitogen-activated protein kinase 12 (Homo sapiens) (UniProt P53778).
T2 sequence (whole entry): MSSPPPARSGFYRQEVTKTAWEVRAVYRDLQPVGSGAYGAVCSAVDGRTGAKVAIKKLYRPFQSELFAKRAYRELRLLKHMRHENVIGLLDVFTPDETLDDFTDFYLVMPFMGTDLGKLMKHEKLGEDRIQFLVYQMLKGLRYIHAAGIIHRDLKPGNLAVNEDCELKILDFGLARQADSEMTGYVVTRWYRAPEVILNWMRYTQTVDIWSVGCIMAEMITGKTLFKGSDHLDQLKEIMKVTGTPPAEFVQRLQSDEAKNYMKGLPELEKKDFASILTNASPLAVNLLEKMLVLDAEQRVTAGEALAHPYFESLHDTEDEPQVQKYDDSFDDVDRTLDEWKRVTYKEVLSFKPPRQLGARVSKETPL
Put plainly: Inhibition of p38 gamma Lys2 labeling site in human A-375 cells at 5 uM by KiNativ Profiling analysis relative to control. It counts as cell-based.

The target of assay [12] is Serine/threonine-protein kinase WNK1 (Homo sapiens) (UniProt Q9H4A3). Put plainly: Inhibition of Wnk1 ATP Loop labeling site in human A-375 cells at 0.05 uM by KiNativ Profiling analysis relative to control. It counts as cell-based.
The target of assay [13] is Glycogen synthase kinase-3 alpha (Homo sapiens) (UniProt P49840). Put plainly: Inhibition of GSK3A Lys2 labeling site in human A-375 cells at 0.05 uM by KiNativ Profiling analysis relative to control. Format: cell-based.
In assay [14] the target is Serine/threonine-protein kinase Nek6 (Homo sapiens) (UniProt Q9HC98). In words: Inhibition of NEK6 Lys2 labeling site in human A-375 cells at 0.5 uM by KiNativ Profiling analysis relative to control. Format: cell-based.
Sequence of Serine/threonine-protein kinase Nek6 (Homo sapiens) (Q9HC98 whole entry): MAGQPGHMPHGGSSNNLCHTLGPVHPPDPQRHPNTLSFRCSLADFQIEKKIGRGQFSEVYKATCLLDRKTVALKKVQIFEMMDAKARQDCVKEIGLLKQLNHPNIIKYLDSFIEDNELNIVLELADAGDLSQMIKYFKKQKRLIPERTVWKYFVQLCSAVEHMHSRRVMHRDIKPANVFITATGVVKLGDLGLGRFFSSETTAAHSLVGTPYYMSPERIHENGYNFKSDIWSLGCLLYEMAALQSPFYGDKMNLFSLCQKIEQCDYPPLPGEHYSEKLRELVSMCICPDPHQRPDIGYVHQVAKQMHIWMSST
Assay [15] addresses Cyclin-dependent kinase 11B (Homo sapiens) (UniProt P21127). In words: Inhibition of CDK11 Lys2 labeling site in human A-375 cells at 0.05 uM by KiNativ Profiling analysis relative to control. It counts as cell-based.
Assay [16] deals with T3, Serine/threonine-protein kinase NLK (Homo sapiens) (UniProt Q9UBE8).
T3 sequence (whole entry): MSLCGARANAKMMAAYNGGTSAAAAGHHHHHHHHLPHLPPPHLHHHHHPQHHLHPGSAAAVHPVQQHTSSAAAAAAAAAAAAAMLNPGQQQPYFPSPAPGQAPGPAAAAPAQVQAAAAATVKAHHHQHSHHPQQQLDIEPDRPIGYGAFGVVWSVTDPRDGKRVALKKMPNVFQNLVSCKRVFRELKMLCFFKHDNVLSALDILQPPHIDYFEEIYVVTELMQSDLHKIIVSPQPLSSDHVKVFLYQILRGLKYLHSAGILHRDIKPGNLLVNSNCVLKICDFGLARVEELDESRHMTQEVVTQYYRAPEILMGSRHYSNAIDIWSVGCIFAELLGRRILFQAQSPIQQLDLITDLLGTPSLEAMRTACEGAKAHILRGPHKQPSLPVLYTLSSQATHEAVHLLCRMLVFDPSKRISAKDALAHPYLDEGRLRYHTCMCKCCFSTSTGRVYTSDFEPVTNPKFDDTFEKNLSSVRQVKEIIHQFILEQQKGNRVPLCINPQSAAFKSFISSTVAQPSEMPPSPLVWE
In words: Inhibition of NLK Lys2 labeling site in human A-375 cells at 0.5 uM by KiNativ Profiling analysis relative to control. Format: cell-based.

In assay [17] the target is 5'-AMP-activated protein kinase catalytic subunit alpha-1 (Homo sapiens) (UniProt Q13131). Put plainly: Inhibition of AMPKa1 ATP Loop labeling site in human A-375 cells at 0.05 uM by KiNativ Profiling analysis relative to control. It counts as cell-based.
Sequence of 5'-AMP-activated protein kinase catalytic subunit alpha-1 (Homo sapiens) (Q13131 whole entry, looked up): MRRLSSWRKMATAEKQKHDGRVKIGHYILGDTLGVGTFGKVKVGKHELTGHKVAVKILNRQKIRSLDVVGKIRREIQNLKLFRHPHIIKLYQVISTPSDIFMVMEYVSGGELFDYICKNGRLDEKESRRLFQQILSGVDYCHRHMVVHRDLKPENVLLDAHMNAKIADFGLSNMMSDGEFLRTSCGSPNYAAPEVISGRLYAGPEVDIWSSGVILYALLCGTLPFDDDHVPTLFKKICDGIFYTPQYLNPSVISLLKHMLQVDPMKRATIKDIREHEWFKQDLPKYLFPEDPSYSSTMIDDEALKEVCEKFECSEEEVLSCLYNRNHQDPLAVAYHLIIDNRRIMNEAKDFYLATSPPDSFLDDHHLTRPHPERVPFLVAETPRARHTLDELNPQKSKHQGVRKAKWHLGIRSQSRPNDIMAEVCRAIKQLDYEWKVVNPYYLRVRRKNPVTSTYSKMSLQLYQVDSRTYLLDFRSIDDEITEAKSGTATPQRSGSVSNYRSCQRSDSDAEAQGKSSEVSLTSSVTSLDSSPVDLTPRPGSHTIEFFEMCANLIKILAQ
For assay [18], the target named is Cyclin-dependent kinase 11B (Homo sapiens) (UniProt P21127). In words: Inhibition of PITSLRE Lys2 labeling site in human A-375 cells at 0.5 uM by KiNativ Profiling analysis relative to control. Format: cell-based.
Sequence of Cyclin-dependent kinase 11B (Homo sapiens) (P21127 whole entry): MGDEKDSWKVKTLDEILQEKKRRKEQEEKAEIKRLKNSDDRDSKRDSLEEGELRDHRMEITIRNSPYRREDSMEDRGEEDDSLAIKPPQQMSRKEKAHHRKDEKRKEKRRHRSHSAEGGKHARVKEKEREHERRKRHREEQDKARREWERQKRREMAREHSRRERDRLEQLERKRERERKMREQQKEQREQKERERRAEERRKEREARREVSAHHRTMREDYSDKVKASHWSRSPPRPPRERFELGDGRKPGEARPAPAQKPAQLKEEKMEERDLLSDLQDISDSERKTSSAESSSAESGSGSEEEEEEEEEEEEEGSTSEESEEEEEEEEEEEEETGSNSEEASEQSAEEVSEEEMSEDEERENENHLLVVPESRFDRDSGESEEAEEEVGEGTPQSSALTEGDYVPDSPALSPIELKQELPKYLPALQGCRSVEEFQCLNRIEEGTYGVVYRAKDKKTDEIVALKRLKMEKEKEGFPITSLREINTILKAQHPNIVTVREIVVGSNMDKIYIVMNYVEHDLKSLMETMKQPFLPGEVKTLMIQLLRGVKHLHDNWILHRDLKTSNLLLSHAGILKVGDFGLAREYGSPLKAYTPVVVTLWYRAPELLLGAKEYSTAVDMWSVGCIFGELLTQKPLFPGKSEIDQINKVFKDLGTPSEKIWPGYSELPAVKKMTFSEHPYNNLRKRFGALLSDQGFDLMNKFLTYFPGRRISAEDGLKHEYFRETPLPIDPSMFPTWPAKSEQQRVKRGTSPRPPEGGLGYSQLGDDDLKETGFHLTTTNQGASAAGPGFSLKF
Assay [19] in a line: Inhibition of IL-1 induced p38 MAPK phosphorylation level in TAK1 deficient mouse MEF cells at 500 nM incubated for 1 hr followed by IL-1 stimulation by Western blot analysis relative to control. It counts as functional. In general terms: In western blotting, separated proteins are transferred to a membrane and probed.

In general, inhibition refers to the change of the read-out against control, counted positive when it falls. One may read the IC50 as the point on the concentration scale where inhibition reaches its midpoint. A low value points to greater potency.

T1 sequence (P16591 whole entry, looked up): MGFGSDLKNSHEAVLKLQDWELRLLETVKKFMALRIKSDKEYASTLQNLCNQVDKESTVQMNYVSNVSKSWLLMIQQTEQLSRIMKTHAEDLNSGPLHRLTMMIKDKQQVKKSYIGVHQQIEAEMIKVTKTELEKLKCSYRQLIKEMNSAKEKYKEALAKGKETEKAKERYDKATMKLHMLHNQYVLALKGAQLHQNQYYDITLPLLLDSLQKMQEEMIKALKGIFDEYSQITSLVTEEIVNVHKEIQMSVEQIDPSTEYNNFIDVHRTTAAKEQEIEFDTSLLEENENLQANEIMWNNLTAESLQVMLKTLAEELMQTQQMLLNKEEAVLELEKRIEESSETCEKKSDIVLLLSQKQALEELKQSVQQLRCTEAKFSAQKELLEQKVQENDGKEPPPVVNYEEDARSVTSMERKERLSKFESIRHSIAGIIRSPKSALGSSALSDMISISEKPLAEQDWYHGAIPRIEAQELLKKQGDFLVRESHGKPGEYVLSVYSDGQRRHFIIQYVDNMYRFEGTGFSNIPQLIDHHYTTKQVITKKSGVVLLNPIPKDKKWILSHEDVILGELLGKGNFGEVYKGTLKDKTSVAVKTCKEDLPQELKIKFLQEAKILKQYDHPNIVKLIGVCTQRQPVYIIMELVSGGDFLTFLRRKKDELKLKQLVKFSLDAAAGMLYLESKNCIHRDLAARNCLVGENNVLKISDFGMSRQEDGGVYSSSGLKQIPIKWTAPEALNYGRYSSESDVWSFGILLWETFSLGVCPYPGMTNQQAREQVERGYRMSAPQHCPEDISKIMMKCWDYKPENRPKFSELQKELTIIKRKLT

Take `CCN1CCN(Cc2ccc(NC(=O)c3ccc(C)c(/C=C/c4cnc5[nH]ccc5c4OC)c3)cc2C(F)(F)F)CC1`: the inhibition came out at 82.6% in [1]; 4.4% in assay [2]; 31.9% in [3]; 34.3% in assay [4]; 74% in [5]; 13.7% in assay [6]. In addition, the inhibition in [7] is greater than 98%; in assay [9], 80.3%; in assay [10], 15%; in assay [11], 52.7%; in assay [12] it was 5%; in assay [13] it was 14.4%. The inhibition is 10.7% in assay [14]; -9.4% in assay [15]; 27.3% in assay [16]; -8.8% in assay [17]; -0.4% in assay [18]. Besides, the 50% inhibitory concentration (IC50) at Ephrin type-A receptor 2 was 77 nM; in assay [8], greater than 10000 nM.

Take `CCN1CCN(Cc2ccc(NC(=O)c3ccc(C)c(Oc4ccnc5[nH]ccc45)c3)cc2C(F)(F)F)CC1`: the inhibition in assay [1] is 79.2%; in assay [2], -3.5%; in assay [3], 91.8%; in assay [4], 19.2%; in assay [5] it was 96.8%; in [6] it was 13.1%. For the same molecule, the inhibition in [7] was greater than 98%; in assay [9], 98.1%; in [10], -1%; in assay [11], greater than 94%; in [12] it was 2.4%; in [13] it was 0.3%. In addition, the inhibition in [14] was 7.8%; in [15], 32.1%; in [16], 3.1%; in [17], -4.4%; in assay [18], -2.7%. For the same molecule, the values for the IC50 (against Ephrin type-A receptor 2; in assay [8]) were 773 nM and greater than 10000 nM, respectively.

Turning to `CNc1cc(Oc2cc(C(=O)Nc3cc(-n4cnc(C)c4)cc(C(F)(F)F)c3)ccc2C)ncn1`, in assay [19], the inhibition at 0.5 µM turned out to be 100%.

Turning to `CNc1cc(Oc2cc(C(=O)Nc3cc(N4CCN(C)CC4)cc(C(F)(F)F)c3)ccc2C)ncn1`, the inhibition at 0.5 µM in assay [19] was determined as 100%.
